# Data reported in ChEMBL document CHEMBL1145412, “Impact of the 3,6,9-trioxadecyloxy group on desazadesferrithiocin analogue iron clearance and organ distribution” (J Med Chem, 2007).
# How the values were obtained:
# [1] = system: Rattus norvegicus; test: Iron-clearing efficiency in non-iron overloaded Sprague-Dawley rat assessed as excretion in urine at 300 umol/kg, po relative to control; format: functional
# Summary of the method: (§1)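 Male Sprague-Dawley rats (400-450 g), bile-duct cannulated and not iron overloaded, given one oral 300 µmol/kg dose. Given in water, as monosodium salt (1 equiv NaOH) or in 40% Cremophor. Bile collected every 3 h for up to 48 h and urine every 24 h; iron by flame AAS. Efficiency = (treated minus control iron excretion) / theoretical 2:1 output, %; bile/urine split given.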
# [2] = system: Sapajus apella; test: Iron-clearing efficiency in iron-loaded Cebus apella assessed as excretion in stool at 75 umol/kg, po relative to control; format: functional
# Summary of the method: (§2)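 Iron-loaded Cebus apella monkeys given the chelator orally, prepared as for rats except some solubilized in 40% Cremophor RH-40/water. Feces and urine collected at 24 h intervals from 4 d before to 5 d after dosing; iron by flame AAS. Efficiency = (2-day post-drug iron output minus 4-day pre-drug mean) / theoretical 2:1 output, %. Stool/urine split given. Mean ± SEM.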
# [3] = system: Rattus norvegicus; test: Iron-clearing efficiency in non-iron overloaded Sprague-Dawley rat assessed as excretion in bile at 300 umol/kg, po relative to control; format: functional; summary of the method: as §1
# [4] = system: Sapajus apella; test: Iron-clearing efficiency in iron-loaded Cebus apella assessed as excretion in urine at 75 umol/kg, po relative to control; format: functional; summary of the method: as §2
# [5] = system: Rattus norvegicus; test: Iron-clearing efficiency in non-iron overloaded Sprague-Dawley rat assessed as excretion in bile at 300 umol/kg, po after 48 hrs relative to control; format: functional; summary of the method: as §1
# [6] = system: Liver; test: Distribution in liver in non-iron overloaded Sprague-Dawley rat at 300 umol/kg, sc after 1 hr; format: ADME, organism-based; settings: in vivo
# Summary of the method: (§3)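 Tissue distribution: rats dosed once sc at 300 µmol/kg. Plasma, kidney, liver, heart and pancreas sampled at 0.5, 1, 2 and 4 h. Plasma chelator reported in µM and tissue levels as nmol compound per g wet weight. n = 3 per time point.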
# [7] = system: Kidney; test: Distribution in kidney in non-iron overloaded Sprague-Dawley rat at 300 umol/kg, sc after 4 hrs; format: ADME, organism-based; settings: in vivo; summary of the method: as §3
# [8] = system: Rattus norvegicus; test: Iron-clearing efficiency in non-iron overloaded Sprague-Dawley rat assessed as excretion in urine after 48 hrs at 300 umol/kg, po relative to control; format: functional; summary of the method: as §1
# [9] = system: Kidney; test: Distribution in kidney in non-iron overloaded Sprague-Dawley rat at 300 umol/kg, sc after 1 hr; format: ADME, organism-based; settings: in vivo; summary of the method: as §3
# [10] = system: Sapajus apella; test: Iron-clearing efficiency in iron-loaded Cebus apella at 75 umol/kg, po relative to control; format: functional; summary of the method: as §2
# [11] = system: Kidney; test: Distribution in kidney in non-iron overloaded Sprague-Dawley rat at 300 umol/kg, sc after 2 hrs; format: ADME, organism-based; settings: in vivo; summary of the method: as §3
# [12] = Distribution in pancreas per wet weight in non-iron overloaded Sprague-Dawley rat at 300 umol/kg, sc after 2 hrs; settings: in vivo
# [13] = Ratio of iron clearing efficiency in iron-overloaded Cebus apella to non-iron-overloaded Sprague-Dawley rat; format: functional
# Summary of the method: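 Performance ratio = mean ICE in iron-overloaded primates divided by mean ICE in non-overloaded rats.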
# [14] = Distribution in plasma in non-iron overloaded Sprague-Dawley rat at 300 umol/kg, sc after 0.5 hrs; format: ADME, organism-based; summary of the method: as §3
# [15] = system: Kidney; test: Distribution in kidney in non-iron overloaded Sprague-Dawley rat at 300 umol/kg, sc after 0.5 hrs; format: ADME, organism-based; settings: in vivo; summary of the method: as §3
# [16] = system: Liver; test: Distribution in liver in non-iron overloaded Sprague-Dawley rat at 300 umol/kg, sc after 0.5 hrs; format: ADME, organism-based; settings: in vivo; summary of the method: as §3
# [17] = Partition coefficient, log P in TRIS buffer at pH 7.4; format: physicochemical
# Summary of the method: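 Shake-flask direct method in TRIS buffer, pH 7.4. Reported as log of the fraction in the octanol layer (log Papp).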
# [18] = system: Plasma; test: Distribution in plasma in non-iron overloaded Sprague-Dawley rat assessed as decrease in concentration at 300 umol/kg, sc after 4 hrs; format: ADME, organism-based; parameters: scale not given: the % may be the effect or the level left; settings: in vivo; summary of the method: as §3
# [19] = system: Plasma; test: Distribution in plasma in non-iron overloaded Sprague-Dawley rat assessed as decrease in concentration at 300 umol/kg, sc after 1 hr; format: ADME, organism-based; parameters: scale not given: the % may be the effect or the level left; settings: in vivo; summary of the method: as §3
# [20] = system: Plasma; test: Distribution in plasma in non-iron overloaded Sprague-Dawley rat assessed as decrease in concentration at 300 umol/kg, sc after 2 hrs; format: ADME, organism-based; parameters: scale not given: the % may be the effect or the level left; settings: in vivo; summary of the method: as §3
# [21] = system: Rattus norvegicus; test: Iron-clearing efficiency in non-iron overloaded Sprague-Dawley rat at 300 umol/kg, po after 48 hrs relative to control; format: functional; summary of the method: as §1
# [22] = system: Rattus norvegicus; test: Iron clearance in non-iron overloaded Sprague-Dawley rat at 300 umol/kg, po at 6 hrs; format: functional
# Summary of the method: (§4)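 Male Sprague-Dawley rats (400-450 g) with bile-duct cannulation and no iron overload, given a single oral 300 µmol/kg dose. Bile collected at 3 h intervals for up to 48 h. Iron measured by flame atomic absorption and reported as µg iron per kg body weight at each interval.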
# [23] = system: Rattus norvegicus; test: Iron-clearing efficiency in non-iron overloaded Sprague-Dawley rat at 300 umol/kg, po relative to control; format: functional; summary of the method: as §1
# [24] = system: Rattus norvegicus; test: Iron clearance in non-iron overloaded Sprague-Dawley rat at 300 umol/kg, po at 3 hrs; format: functional; summary of the method: as §4
# [25] = system: Rattus norvegicus; test: Iron clearing efficiency in non-iron overloaded Sprague-Dawley rat at 300 umol/kg, po in presence of 250 mg/kg/dose sodium benzoate; format: functional
# Summary of the method: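 Bile-duct-cannulated rats given the chelator orally at 300 µmol/kg. Sodium benzoate in distilled water, 250 mg/kg/dose sc, given 0.5 h before the chelator and then hourly for five more doses. Iron in bile and urine measured by flame AAS. Efficiency = (treated minus control iron excretion) / theoretical output for a 2:1 complex, as percent.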
Drug uptake [6],Drug uptake [7],Drug uptake [9],Drug uptake [11],Drug uptake [12],concentration at 0.5 h [14],Drug uptake [15],Drug uptake [16],Activity [18],Activity [19],Activity [20],SMILES,Activity [1],Activity [2],Activity [3],Activity [4],Ratio [13],Activity [24],other results
,,,,,,,,,,,COc1ccc(C2=N[C@@](C)(C(=O)[O-])CS2)c(O)c1.[Na+],2%,91%,98%,9%,,,
318 nmol/g,90 nmol/g,259 nmol/g,145 nmol/g,16 nmol/g,62 µM,280 nmol/g,242 nmol/g,79%,26%,61%,COCCOCCOCCOc1cccc(C2=N[C@@](C)(C(=O)[O-])CS2)c1O.[Na+],,72%,,28%,2.3,,Activity [5]: 95%; Activity [8]: 5%; Activity [10]: 24.5%; logD [17]: -1.22; Activity [21]: 10.6%; Activity [22]: 287 µg/kg
,,,,,,,,,,,COc1ccc(O)c(C2=N[C@@](C)(C(=O)[O-])CS2)c1.[Na+],5%,94%,95%,6%,3,,
315 nmol/g,116 nmol/g,435 nmol/g,321 nmol/g,30 nmol/g,324 µM,643 nmol/g,483 nmol/g,82%,39%,54%,COCCOCCOCCOc1ccc(O)c(C2=N[C@@](C)(C(=O)[O-])CS2)c1.[Na+],2%,56%,98%,44%,1,388 µg/kg,Activity [10]: 8.1%; Activity [23]: 8%; logD [17]: -1.27
315 nmol/g,34 nmol/g,252 nmol/g,41 nmol/g,30 nmol/g,194 µM,368 nmol/g,339 nmol/g,97%,28%,92%,COCCOCCOCCOc1ccc(C2=N[C@@](C)(C(=O)O)CS2)c(O)c1,10%,96%,90%,4%,,183 µg/kg,Activity [25]: 8.8%
,,,,,,,,,,,COc1cccc(C2=N[C@@](C)(C(=O)[O-])CS2)c1O.[Na+],,91%,,9%,1.8,,Activity [5]: 99%; Activity [8]: 1%; Activity [21]: 12.4%
,,,,,,,,,,,C[C@]1(C(=O)[O-])CSC(c2cccc(O)c2O)=N1.[Na+],2%,83%,98%,17%,5,,Activity [23]: 4.6%
,,,,,,,,,,,C[C@]1(C(=O)[O-])CSC(c2cc(O)ccc2O)=N1.[Na+],1%,88%,99%,12%,12.6,,
,27 nmol/g,179 nmol/g,,,,,,,,,C[C@]1(C(=O)[O-])CSC(c2ccc(O)cc2O)=N1.[Na+] [DEFERITRIN SODIUM],0%,88%,100%,12%,,68 µg/kg,Activity [25]: 12%
